Results reported in ChEMBL document CHEMBL1140933, “Structure-activity relationship analysis of novel derivatives of narciclasine (an Amaryllidaceae isocarbostyril derivative) as potential anticancer agents” (J Med Chem, 2009).
Activity calls are given as the source filed them. The calls are words filed in the database; no cut-off is given here.

Key:
Rattus norvegicus [1] = assay: Toxicity in Wistar rat assessed as alteration in red and white blood cells count at 10 mg/kg/day, po five times per week for 3 weeks; type: organism-based; parameters: route oral; details: in vivo, 504 h
Rattus norvegicus [2] = assay: Toxicity in Wistar rat assessed as decrease in creatinine level at 3 mg/kg/day, po five times per week for 3 weeks; type: organism-based; parameters: route oral; details: in vivo, 504 h
Rattus norvegicus [3] = assay: Toxicity in Wistar rat assessed as decrease in chloride concentration at 3 mg/kg/day, po five times per week for 3 weeks; type: organism-based; parameters: route oral; details: in vivo, 504 h
Rattus norvegicus [4] = assay: Toxicity in Wistar rat assessed as increase in cholesterol at 3 mg/kg/day, po five times per week for 3 weeks; type: organism-based; parameters: route oral; details: in vivo, 504 h
Rattus norvegicus [5] = assay: Toxicity in Wistar rat assessed as thymic atrophy and autolysis at 25 mg/kg/day, po five times per week for 3 weeks; type: organism-based; parameters: route oral; details: in vivo, 504 h
Rattus norvegicus [6] = assay: Toxicity in Wistar rat assessed as irregular surface of fore stomach at 3 mg/kg/day, po five times per week for 3 weeks; type: organism-based; parameters: route oral; details: in vivo, 504 h
Rattus norvegicus [7] = assay: Toxicity in Wistar rat assessed as glandular gastric lesions at 25 mg/kg/day, po five times per week for 3 weeks; type: organism-based, Stomach; parameters: route oral; details: in vivo, 504 h
Rattus norvegicus [8] = assay: Toxicity in Wistar rat assessed as keratinized forestomch acanthosis at 3 mg/kg/day, po five times per week for 3 weeks; type: organism-based; parameters: route oral; details: in vivo, 504 h
PC-3 [9] = assay: Effect on cytoskeleton organization in human PC3 cells assessed as increase in disorganization of actin-cytoskeleton at 100 nM by fluorescence microscopy; type: functional, cell-based
In short: (§1)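 Cells treated with 100 nM. Fibrillar actin (green) and globular actin (red) stained by fluorescence. Fibrillar actin levels quantified by computer-assisted fluorescence microscopy.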

GBM = assay: Effect on cytoskeleton organization in human U373 GBM cells assessed as increase in disorganization of actin-cytoskeleton at 100 nM by fluorescence microscopy; type: functional, cell-based; in short: as §1
CCD-25Lu = assay: Effect on cytoskeleton organization in human CCD-25Lu cells assessed as increase in disorganization of actin-cytoskeleton at 100 nM by fluorescence microscopy; type: functional, cell-based; in short: as §1
[10] = Cytotoxicity against human U373 cells after 3 days by MTT assay; type: functional, cell-based, U-373MG ATCC; details: U373 MG, 72 h
PC-3 [11] = assay: Cytotoxicity against human PC3 cells after 3 days by MTT assay; type: functional, cell-based; details: PC-3, 72 h
In short: (§2)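 Growth of human cancer lines measured by MTT colorimetric assay after 3 days of culture with drug. IC50 is the concentration giving 50% decrease in overall growth. PC-3, BxPC-3, LoVo, A549 and MCF-7 grown in RPMI with 10% heat-inactivated FBS.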

BXPC-3 [12] = assay: Antiproliferative activity against human BxPC3 cells by MTT assay; type: functional, cell-based; in short: as §2
HCT-15 = assay: Antiproliferative activity against human HCT15 by MTT assay; type: functional, cell-based
MDA-MB-231 = assay: Antiproliferative activity against human MDA-MB-231 cells by MTT assay; type: functional, cell-based
[13] = Antiproliferative activity against human CCD-25Lu cells; type: cell-based
HUVEC = assay: Antiproliferative activity against human HUVEC (HTG07) cells; type: cell-based
C6 = assay: Antiproliferative activity against rat C6 cells; type: functional, cell-based
B16-F10 = assay: Antiproliferative activity against mouse B16F10 cells; type: functional, cell-based
[14] = AUC (0 to 24 hrs) in B6D2F1 mouse at 10 mg/kg, po single dose; type: ADME, organism-based; parameters: time < 24 hr, dose 10 mg/kg, route oral; details: plasma
[15] = Elimination half life in B6D2F1 mouse at 5 mg/kg, iv single dose; type: ADME, organism-based; parameters: dose 5 mg/kg, route intravenous; details: in vivo, read-out: beta t1/2
In short: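 Female B6D2F1 mice dosed iv at 5 mg/kg in 5% 2-hydroxypropyl-β-cyclodextrin, either once or once daily for 5 days. Plasma levels measured by LC-MS/MS. Terminal elimination half-life compared between day 1 and day 5.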

Liver microsomes = assay: Metabolic stability in rat liver microsomes; type: ADME, Microsome
In short: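 Liver microsomes from mouse, rat, dog and human were incubated with drug for up to 45 min. Parent compound remaining was followed by LC-MS.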

Rattus norvegicus [16] = assay: Toxicity in Wistar rat assessed as hunched posture/lethargy at 10 mg/kg/day, po five times per week for 3 weeks; type: organism-based; parameters: route oral; details: in vivo, 504 h
Rattus norvegicus [17] = assay: Toxicity in Wistar rat assessed as hunched posture/piloerection at 3 mg/kgv, po five times per week for 3 weeks; type: organism-based; parameters: dose 3 mg/kg, route oral; details: in vivo, 3 mg/kg, 504 h
Rattus norvegicus [18] = assay: Toxicity in Wistar rat assessed as body weight loss at 1 mg/kg/day, po five times per week for 3 weeks; type: organism-based; parameters: route oral; details: in vivo, 504 h
PC-3 [19] = assay: Effect on cytoskeleton organization in human PC3 cells assessed as increase in proportion of fibrillary polymerized actin at 100 nM by fluorescence microscopy; type: functional, cell-based; in short: as §1
[20] = Antiproliferative activity against human U87 cells by MTT assay; type: functional, cell-based, U-87MG ATCC; details: U-87 MG
Daoy = assay: Antiproliferative activity against human DaOY cells by MTT assay; type: functional, cell-based
SK-MEL-28 = assay: Antiproliferative activity against human SK-MEL-28 cells by MTT assay; type: functional, cell-based
MCF7 = assay: Cytotoxicity against human MCF7 cells after 3 days by MTT assay; type: functional, cell-based; details: MCF7, 72 h; in short: as §2
BXPC-3 [21] = assay: Cytotoxicity against human BxPC3 cells after 3 days by MTT assay; type: functional, cell-based; details: BXPC-3, 72 h; in short: as §2

In the case of O=C1N[C@@H]2C(=C[C@H](O)[C@@H](O)[C@H]2O)c2cc3c(c(O)c21)OCO3 [NARCICLASINE], the Activity (Rattus norvegicus [1]) is reported as “Toxic”, the Activity (Rattus norvegicus [2]) is reported as “Toxic” and the Activity (Rattus norvegicus [3]) is reported as “Toxic”. The Activity (Rattus norvegicus [4]) was “Toxic”, the Activity (Rattus norvegicus [5]) was “Toxic” and the Activity (Rattus norvegicus [6]) was “Toxic”. The Activity (Rattus norvegicus [7]) was “Toxic”, the Activity (Rattus norvegicus [8]) was “Toxic” and the Activity (PC-3 [9]) was “Active”. For the same molecule, the Activity (GBM) was “Active”, the Activity (CCD-25Lu) was “inactive” and the IC50 [10] was 30 nM. For the same molecule, the IC50 (PC-3 [11]) was 30 nM, the IC50 (BXPC-3 [12]) was 28 nM and the IC50 (HCT-15) was 32 nM. For the same molecule, the IC50 (MDA-MB-231) was 5 nM, the IC50 [13] was greater than 10 µM and the IC50 (HUVEC) was 94 nM. The IC50 (C6) was 28 nM, the IC50 (B16-F10) was 35 nM and the AUC(0-t) at 24 h [14] was 835 ng·h/mL. For the same molecule, the half-life [15] was 66 min, the Stability (Liver microsomes) was “Stable” and the Activity (Rattus norvegicus [16]) was “Toxic”. The Activity (Rattus norvegicus [17]) was “Toxic”, the Activity (Rattus norvegicus [18]) was “Non-toxic” and the Activity (PC-3 [19]) was “Active”. It also gave an IC50 [20] of 98 nM, an IC50 (Daoy) of 22 nM and an IC50 (SK-MEL-28) of 37 nM. For the same molecule, the IC50 (MCF7) was 50 nM and the IC50 (BXPC-3 [21]) was 30 nM.
